Screens deposited in PubChem by several laboratories.
L major viab – Leishmania major promastigote growth inhibition, primary screen. Leishmania major promastigotes, resazurin fluorescence viability. inhibition, % at 10 µM. 9% of 200,000 active. AID 1063, 2008; in the data active = inhibition above about 50%;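 note: promastigotes grown with compound for 44 hours at 28 °C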
HSF-1 act – HSF-1 activators, primary screen, NIH3T3-HGL cells, MG132 stress, luminescence, single point; 1.7% of 300,000 active; AID 504408, 2011; activation, % at 9 µM; NIH3T3-HGL HSF-1 luciferase reporter, 8 h; 100% = twice DMSO control signal;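 active = mean replicate activation of at least 50% with a set share of replicates each reaching 50%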;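 note: 0% = median of the neutral control wells and 100% = twice that signal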
Hsp70 activator – Hsp70 transcriptional activators, primary screen, cell-based, HeLa, Hsp70 promoter luciferase, luminescence, 10 µM | 0.04% of 200,000 active | activation, % at 10 µM | HeLa Hsp70 promoter luciferase reporter; scaled: vehicle 0, proteasome-inhibitor control 100%;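 active = activation above the mean across all tested compounds plus 3 SD, cutoff set per campaign, cut at about 5.5% in these data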;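 note: 100% = MG132 at 30 µM as the positive control and 0% = DMSO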
T cruzi inh – inhibitors of intracellular T. cruzi growth, primary screen, luminescence, NIH3T3 host cells. T. cruzi beta-gal in NIH3T3, 90 h. 1.4% of 300,000 active. inhibition, % (concentration not given with the values). AID 1885, 2009;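 active = mean inhibition across valid replicates above about 55%, limit read from the data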;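 note: signal also drops with host cell toxicity which is not excluded here; 0% = plate median of DMSO wells and 100% = zero luminescence signal; higher percent means less beta-gal luminescence so fewer parasites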
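Read-out: Parasite load inhibition, % | Test system: Mouse NIH/3T3 fibroblasts infected with β-gal-expressing T. cruzi Tulahuen C4 | Amount: 5,000 cells/well | Medium: DMEM, 2% fetal bovine serum | Signal: GalScreen β-gal luminescence, detergent lysis, 60 min | Timing: 3 h attach, ≥90 h co-culture | Also added: Tulahuen C4 trypomastigotes, 5000/well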
HSF1 inh – HSF1 inhibitors in luciferase reporter cells, primary screen, cell-based, NIH3T3, luminescence; NIH3T3-HGL HSE-luciferase, MG132-induced, luminescence 8 h; stronger effect = lower value; activity change, negative = inhibition, % at 7.5 µM (by protocol); 0.77% of 300,000 active; AID 2098, 2009;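 active = more than half of replicate wells show activity change below -50%, luminescence cut by over half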;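 note: luciferase reports HSF-1 transcriptional activity via heat shock element; 0% = median of DMSO wells and -100% = zero luminescence signal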
The depositor's hits bear a star; u = inconclusive; x = no result given. The entries come from a sample that favours hits as a whole.

SMILES | L major viab | HSF-1 act | Hsp70 activator | T cruzi inh | HSF1 inh
CC1=Nc2cc(C(=O)N3CCCC3)ccc2Sc2c(C)ccc(C)c21 | x | u | x | 14.7 | 42.5
COc1cc2nc(Nc3ccc(C)c(C)c3)nc(N)c2cc1OC | x | -15.7 | x | 56.1* | -0.5
CC[C@H](C)[C@H](NC(=O)OCc1ccccc1)C(=O)Nc1ccc(NC(C)=O)cc1 | -4.3 | 28.6 | 0.0 | -8.8 | -0.4
CCn1c(SCC(=O)Nc2cc3oc4ccccc4c3cc2OC)nnc1-c1cccs1 | 65.9* | 21.7 | 0.2 | 26.0 | 19.1
CC(C)CCNC(=O)C(c1cccnc1)N(Cc1ccccc1)C(=O)Cn1nnc2ccccc21 (configuration not stated) | 29.9 | -30.8 | -0.2 | 56.5* | -18.9
COc1ccc(-c2nc3c4ccccc4ccn3c2CN2CCCCC2)cc1OC | x | -5.9 | x | 17.5 | -4.2
Cc1ccc(S(=O)(=O)c2ccc(Cl)cc2)cc1S(=O)(=O)N1CCN(C)CC1 | 99.2* | 8.6 | -0.2 | 33.4 | -7.6
CCCC1=Nc2cc(C(=O)NCCCN3CCN(C)CC3)ccc2Sc2ccccc21 | x | -62.2 | x | 16.8 | -50.5*
CCN(CC)C(=O)CSc1ncnc2sc(C)c(C)c12 | 3.5 | 51.6* | 0.1 | 0.3 | 8.0
COCCn1nnnc1C(c1cc2cc(OC)ccc2[nH]c1=O)N1CCC(Cc2ccccc2)CC1 (configuration not stated) | 50.3* | 7.3 | -0.2 | 38.2 | 5.9
CSc1nccc(-c2nn(-c3ccc(C)cc3)ccc2=O)n1 | 100.2* | 17.5 | 0.0 | -35.8 | -3.6
COc1cc(C(=O)NCCc2ccc(F)cc2)ccc1OCC(=O)N1CCOCC1 | x | 54.4* | x | 21.8 | 26.0
CCOC(=O)c1cnn(-c2nc(-c3cccc(F)c3)cs2)c1C(F)(F)F | 0.8 | 21.2 | -0.4 | -3.9 | 1.2
COc1ccc(NC(=O)Nc2cccc(C(F)(F)F)c2)cn1 | 3.2 | 16.2 | -0.1 | 11.1 | 2.8
CSc1ccccc1NC(=O)Cn1c([N+](=O)[O-])cnc1C | x | 0.6 | x | -8.1 | -8.7
CC(C)c1ccc(NC(=O)COc2nnc(-c3cccs3)c(-c3cccs3)n2)cc1 | 82.6* | -18.4 | -0.4 | 10.8 | -8.9
Brc1ccc(OCc2ccccc2)c(CNCc2ccncc2)c1 | 93.7* | 6.4 | 0.1 | 56.2* | -0.2
Cc1cccc(-c2ncc(CN3CCN(CCC(C)C)C(CCO)C3)cn2)c1 (configuration not stated) | 73.8* | 0.6 | -0.1 | 42.9 | -1.9
Cc1cccc(C)c1Oc1nc(-c2ccccc2)ncc1S(=O)(=O)c1ccccc1 | 53.9* | -20.8 | -0.1 | 21.3 | 2.8
O=C(NCCCn1ccnc1)C(=O)NCC(c1cccnc1)N1CCN(c2ccc(F)cc2)CC1 (configuration not stated) | -0.7 | -11.5 | 0.3 | 40.0 | 0.6
COc1ccc(C(=O)OCCNC(=O)c2c(Cl)nc3ccccn23)cc1 | 0.0 | -16.4 | -0.1 | -1.0 | -6.0
CC[n+]1c(/C=C2/C=C(C)CC(C)(C)C2)sc2ccc(OC)cc21 | 100.1* | u | -0.3 | 36.7 | 39.3
COc1ccc(C(c2nnnn2C2CCCC2)N2CCc3ccccc3C2)cc1OC (configuration not stated) | 60.4* | x | -0.3 | x | x
O=C(c1c(F)cccc1F)N1CCCc2ccccc21 | x | 5.7 | x | 14.2 | -3.3
CCc1ccc(NC(=O)CS(=O)CC(=O)Nc2ccc(-n3cnnn3)c(C)c2)cc1 (configuration not stated) | x | 2.3 | x | 0.3 | 6.5
SMILES | L major viab | HSF-1 act | Hsp70 activator | T cruzi inh | HSF1 inh
COc1ccc(C2C(C(=O)c3ccccc3)=C(C)Nc3nc4ccccc4n32)c(OC)c1 (configuration not stated) | 87.3* | -12.7 | -0.2 | 51.6 | -15.0
Cc1ccc(C(=O)c2sc3nsc(C)c3c2N)cc1 | -3.0 | 61.3* | 0.5 | -7.1 | 32.6
CC(=O)c1c(C)[nH]c(C(=O)OCC(=O)NCCC2=CCCCC2)c1C | x | -5.1 | x | -15.7 | -5.1
COc1ccc(NC(=O)CC2CC3CCC2C3)cn1 (configuration not stated) | 3.4 | 9.3 | 2.7 | -17.1 | 7.6
CCOc1ccc2c(c1)OC(c1ccc(C)cc1)(C(F)(F)F)NC2=O (configuration not stated) | 100.3* | -0.2 | -0.3 | 51.4 | -0.1
O=C(NCCCN1CCCC1=O)c1ccc([N+](=O)[O-])s1 | x | -8.1 | x | 60.1* | 3.1
O=C(Nc1ccc([N+](=O)[O-])cc1)Nc1ccc2c(c1)OCCO2 | 1.4 | 64.1* | 0.0 | 19.9 | 31.0
CC(C)NC(=O)NC(=O)CN1C(=O)NC(Cc2c[nH]c3ccccc23)C1=O (configuration not stated) | 2.8 | -22.5 | -0.1 | -1.9 | -10.3
CCNc1nc(NC(C)(C)C)nc(N2CCCCC2)n1 | 95.1* | -6.6 | -0.1 | 48.6 | 1.6
CCN(CC)c1nc(C)nc2c1cnn2CCc1ccccc1 | 4.7 | 56.7* | 0.2 | -7.8 | 37.2
Cc1ccnc(NC(=O)c2cc(-c3ccc(Cl)s3)nc3ccccc23)c1 | x | -7.8 | x | 23.4 | -14.5
COC(=O)c1ccc(C2NC(=S)N(c3ccccc3)C(C)=C2C(=O)Nc2ccccc2OC)cc1 (configuration not stated) | 72.1* | -3.5 | -0.2 | -1.4 | 8.6
O=C(c1ccccc1Oc1ccc(C(F)(F)F)cc1[N+](=O)[O-])N1CCOCC1 | -0.5 | 8.4 | 0.1 | -1.2 | 1.1
CCc1ccc2oc(-c3ccc(OC)cc3)cc(=Nc3cccc(C(=O)O)c3)c2c1 | 0.3 | 0.5 | -0.4 | 9.9 | -9.2
CC1(C(=O)NCc2ccc(Cl)c(Cl)c2)Oc2ccccc2NC1=O (configuration not stated) | 1.1 | 7.5 | -0.1 | -10.4 | -4.0
O=C(NCC1CCCO1)c1onc(CSc2ccc(Cl)cc2)c1C(=O)O (configuration not stated) | -8.1 | -69.6 | -0.1 | -5.0 | -61.2*
CCOc1ccc(C2=C(C=Nc3c(C)n(C)n(-c4ccccc4)c3=O)C(c3ccc(F)cc3)c3ccccc3O2)cc1 (configuration not stated) | 56.8* | -10.7 | -0.3 | 52.8 | -6.5
O=c1oc2ccccc2cc1-c1nc2ccccc2o1 | 3.7 | -1.9 | 1.0 | -5.9 | 0.2
COc1cc(OC)cc(C(=O)NCc2nc(-c3ccccc3)no2)c1 | 67.8* | -5.6 | 0.0 | 8.9 | 2.5
COc1ccc(N(CC(=O)N/N=C/c2ccc3c(c2)OCO3)S(=O)(=O)c2ccccc2)cc1 | -1.7 | -5.4 | -0.3 | -16.4 | 2.4
Cc1cc(C)c(C)c(OCCOCCN2CCN(C)CC2)c1 | -2.5 | -21.3 | 0.0 | 43.8 | -12.2
Fc1ccccc1/C=N/Nc1ncnc2nc[nH]c12 | 52.0* | -13.5 | 0.2 | -9.3 | 2.2
COc1cc2ccccc2cc1C(=O)Nc1ccc(C)cc1 | x | 39.4 | x | -3.9 | 21.3
CCOc1cc2[nH]c(=S)n(CCCC(=O)NCc3ccco3)c(=O)c2cc1OCC | -0.4 | 0.0 | -0.3 | 3.5 | 1.9
